According to ChEMBL document CHEMBL1123106, “Synthesis and biological activity of modified peptide inhibitors of angiotensin-converting enzyme” (J Med Chem, 1985):

Assays:
[1] = system: Angiotensin-converting enzyme (Cavia porcellus); test: In vitro inhibitory activity against Angiotensin I converting enzyme from unpurified guinea pig serum; No significant activity
Rattus norvegicus [2] = test: % decrease in mean arterial pressure in conscious renal hypertensive rats at a dose of 3 mg/Kg, administered perorally at MAP 190 mmHg; type: functional, Artery
Procedure, shortened: (§1)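 Conscious two-kidney, one-clip Goldblatt renal hypertensive rats (N = 3) were dosed orally at 3 or 30 mg/kg. Predose mean arterial pressure was about 190 mmHg. The read-out is % decrease in mean arterial pressure. N marks no significant lowering of arterial pressure at that dose.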

Rattus norvegicus [3] = test: % decrease in mean arterial pressure in conscious renal hypertensive rats at a dose of 30 mg/Kg, administered perorally at MAP 190 mmHg; type: functional, Artery
Procedure, shortened: as §1

Rattus norvegicus [4] = test: % decrease in mean arterial pressure in conscious renal hypertensive rats at a dose of 3 mg/Kg, administered perorally at MAP 190 mm Hg; N means no significant lowering of arterial pressure; type: functional, organism-based; details: Artery
Procedure, shortened: as §1

Rattus norvegicus [5] = test: % Decrease in mean arterial pressure in conscious renal hypertensive rats at a dose of 3 mg/Kg, administered perorally at MAP 190 mmHg; type: functional, Artery
Procedure, shortened: as §1

Rattus norvegicus [6] = test: % decrease in mean arterial pressure in conscious renal hypertensive rats at a dose of 3 mg/Kg, administered perorally at MAP 190 mm Hg; type: functional, Artery
Procedure, shortened: as §1

Rattus norvegicus [7] = test: % Decrease in mean arterial pressure in conscious renal hypertensive rats at a dose of 30 mg/Kg, administered perorally at MAP 190 mmHg; type: functional, Artery
Procedure, shortened: as §1

Rattus norvegicus [8] = test: % Decrease in mean arterial pressure in conscious renal hypertensive rats at a dose of 3 mg/Kg, administered perorally at MAP 190 mm Hg; N means no significant lowering of arterial pressure; type: functional, organism-based; details: Artery
Procedure, shortened: as §1

CC(SC(CCc1ccccc1)C(=O)O)C(=O)NC1(C(=O)O)CCCC1 (stereo not drawn)
IC50 [1]: No significant activity

CCOC(=O)C(CCc1ccccc1)OC(C)C(=O)N1Cc2ccccc2CC1C(=O)O (stereo not drawn)
Decrease in mean arterial pressure (Rattus norvegicus [2]): 8%
Decrease in mean arterial pressure (Rattus norvegicus [3]): 18%

CCOC(=O)C(CCc1ccccc1)OC(C)C(=O)N1C(C(=O)O)CC2CCCCC21 (stereo not drawn)
Decrease in mean arterial pressure (Rattus norvegicus [4]): No significant activity
Decrease in mean arterial pressure (Rattus norvegicus [3]): 12%

CCOC(=O)[C@H](CCc1ccccc1)N[C@@H](C)C(=O)N1Cc2ccccc2C[C@H]1C(=O)O
Decrease in mean arterial pressure (Rattus norvegicus [5]): 54%

CCOC(=O)[C@H](CCc1ccccc1)N[C@@H](C)C(=O)N1C2CCCCC2C[C@H]1C(=O)O (stereo partly drawn)
Decrease in mean arterial pressure (Rattus norvegicus [6]): 46%

CCOC(=O)C(CCc1ccccc1)S(=O)(=O)C(C)C(=O)N1CCC[C@H]1C(=O)O (stereo partly drawn)
IC50 [1]: No significant activity

CCOC(=O)[C@H](CCc1ccccc1)N[C@@H](C)C(=O)N1CCC[C@H]1C(=O)O
Decrease in mean arterial pressure (Rattus norvegicus [6]): 55%

CC(OC(CCc1ccccc1)C(=O)O)C(=O)N1CCCC1C(=O)O (stereo not drawn)
Decrease in mean arterial pressure (Rattus norvegicus [4]): No significant activity
Decrease in mean arterial pressure (Rattus norvegicus [3]): 9%

CC(C(=O)N1CCC[C@H]1C(=O)O)S(=O)(=O)C(CCc1ccccc1)C(=O)O (stereo partly drawn)
IC50 [1]: No significant activity

C[C@H](CS)C(=O)N1CCC[C@H]1C(=O)O [CAPTOPRIL]
Decrease in mean arterial pressure (Rattus norvegicus [6]): 49%

CC(SC(CCc1ccccc1)C(=O)O)C(=O)NC1(C(=O)O)CCC(c2ccccc2)CC1 (stereo not drawn)
IC50 [1]: No significant activity

CCOC(=O)C(CCc1ccccc1)[S+]([O-])C(C)C(=O)N1C2CCCCC2C[C@H]1C(=O)O (stereo partly drawn)
Decrease in mean arterial pressure (Rattus norvegicus [7]): 10%
Decrease in mean arterial pressure (Rattus norvegicus [8]): No significant activity

CCOC(=O)C(CCc1ccccc1)OC(C)C(=O)N1CCCC1C(=O)O (stereo not drawn)
Decrease in mean arterial pressure (Rattus norvegicus [4]): No significant activity
Decrease in mean arterial pressure (Rattus norvegicus [7]): 3%
